Tests used:
Format in all cases: functional
BT-549 = experiment: Growth inhibition of human BT549 cells assessed as cell growth at 10 uM after 48 hrs by sulforhodamine B assay; conditions: BT-549, 48 h, read-out: Activity
MCF7 = experiment: Growth inhibition of human MCF7 cells assessed as cell growth at 10 uM after 48 hrs by sulforhodamine B assay; conditions: MCF7, 48 h, read-out: Activity
PC-3 = experiment: Growth inhibition of human PC3 cells assessed as cell growth at 10 uM after 48 hrs by sulforhodamine B assay; conditions: PC-3, 48 h, read-out: Activity
RXF 393 [1] = experiment: Growth inhibition of human RXF393 cells assessed as cell growth at 10 uM after 48 hrs by sulforhodamine B assay; conditions: RXF 393, 48 h, read-out: Activity
CAKI-1 = experiment: Growth inhibition of human CAKI-1 cells assessed as cell growth at 10 uM after 48 hrs by sulforhodamine B assay; conditions: CAKI-1, 48 h, read-out: Activity
OVCAR-4 [2] = experiment: Growth inhibition of human OVCAR4 cells assessed as cell growth at 10 uM after 48 hrs by sulforhodamine B assay; conditions: OVCAR-4, 48 h, read-out: Activity
UACC-257 [3] = experiment: Growth inhibition of human UACC257 cells assessed as cell growth at 10 uM after 48 hrs by sulforhodamine B assay; conditions: UACC-257, 48 h, read-out: Activity
Method in brief: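 Single-dose NCI screen. Tumor lines were cultured in medium with 5% fetal calf serum and 2 mM L-glutamine, preincubated 24 h, then given compound in DMSO. After 48 h continuous exposure, cell growth was estimated by sulforhodamine B protein assay.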

SK-MEL-5 [4] = experiment: Growth inhibition of human SK-MEL-5 cells assessed as cell growth at 10 uM after 48 hrs by sulforhodamine B assay; conditions: SK-MEL-5, 48 h, read-out: Activity
Malme-3M = experiment: Growth inhibition of human MALME-3M cells assessed as cell growth at 10 uM after 48 hrs by sulforhodamine B assay; conditions: read-out: Activity
HCT-116 = experiment: Growth inhibition of human HCT116 cells assessed as cell growth at 10 uM after 48 hrs by sulforhodamine B assay; conditions: HCT-116, 48 h, read-out: Activity
NCI-H23 = experiment: Growth inhibition of human NCI-H23 cells assessed as cell growth at 10 uM after 48 hrs by sulforhodamine B assay; conditions: NCI-H23, 48 h, read-out: Activity
A549 = experiment: Growth inhibition of human A549/ATCC cells assessed as cell growth at 10 uM after 48 hrs by sulforhodamine B assay; conditions: A549, 48 h, read-out: Activity
K562 = experiment: Growth inhibition of human K562 cells assessed as cell growth at 10 uM after 48 hrs by sulforhodamine B assay; conditions: K562, 48 h, read-out: Activity
MDA-MB-231 = experiment: Growth inhibition of human MDA-MB-231 cells after 48 hrs by sulforhodamine B assay; conditions: MDA-MB-231, 48 h
Method in brief: (§1)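 NCI 60-cell-line panel grown in RPMI-type medium with 5% fetal calf serum and 2 mM L-glutamine. Cells preincubated 24 h, then exposed continuously for 48 h to compound in DMSO at 10^-4 to 10^-8 M (five 10-fold levels). Growth read by SRB protein stain. GI50 is the concentration giving a 50% reduction in net protein increase relative to control cells.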

TK-10 = experiment: Growth inhibition of human TK10 cells after 48 hrs by sulforhodamine B assay; conditions: TK-10, 48 h
Method in brief: (§2)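 NCI 60-line panel. Cells were grown in medium with 5% fetal calf serum and 2 mM L-glutamine and preincubated 24 h in plates. Compound in DMSO was added at 10^-4 to 10^-8 M (five 10-fold levels), with continuous exposure for 48 h. Growth was read by SRB protein staining. GI50 is the concentration giving 50% reduction in net protein increase versus control cells.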

RXF 393 [5] = experiment: Growth inhibition of human RXF393 cells after 48 hrs by sulforhodamine B assay; conditions: RXF 393, 48 h
Method in brief: (§3)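 NCI 60-cell-line panel. Cells were grown in medium with 5% fetal calf serum and 2 mM L-glutamine, then preincubated 24 h in plates. Compounds were added from DMSO at five 10-fold concentrations from 100 to 0.01 µM and left on cells continuously for 48 h. Cell growth was read by sulforhodamine B protein stain. GI50 is the concentration that halves net protein increase relative to control cells.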

ACHN = experiment: Growth inhibition of human ACHN cells after 48 hrs by sulforhodamine B assay; method in brief: as §1
[6] = Growth inhibition of human NCI-ADR-RES cells after 48 hrs by sulforhodamine B assay; method in brief: as §3
OVCAR-5 = experiment: Growth inhibition of human OVCAR5 cells after 48 hrs by sulforhodamine B assay; conditions: OVCAR-5, 48 h; method in brief: as §3
OVCAR-8 = experiment: Growth inhibition of human OVCAR8 cells after 48 hrs by sulforhodamine B assay; conditions: OVCAR-8, 48 h; method in brief: as §3
OVCAR-4 [7] = experiment: Growth inhibition of human OVCAR4 cells after 48 hrs by sulforhodamine B assay; conditions: OVCAR-4, 48 h; method in brief: as §3
UACC-257 [8] = experiment: Growth inhibition of human UACC257 cells after 48 hrs by sulforhodamine B assay; conditions: UACC-257, 48 h; method in brief: as §2
SK-MEL-5 [9] = experiment: Growth inhibition of human SK-MEL-5 cells after 48 hrs by sulforhodamine B assay; conditions: SK-MEL-5, 48 h; method in brief: as §3
SK-MEL-28 = experiment: Growth inhibition of human SK-MEL-28 cells after 48 hrs by sulforhodamine B assay; conditions: SK-MEL-28, 48 h; method in brief: as §3
LOX IMVI = experiment: Growth inhibition of human LOXIMVI cells after 48 hrs by sulforhodamine B assay; method in brief: as §1
SNB-75 = experiment: Growth inhibition of human SNB75 cells after 48 hrs by sulforhodamine B assay; conditions: SNB-75, 48 h; method in brief: as §3
HT-29 = experiment: Growth inhibition of human HT-29 cells after 48 hrs by sulforhodamine B assay; conditions: HT-29, 48 h; method in brief: as §1
HCT-15 = experiment: Growth inhibition of human HCT15 cells after 48 hrs by sulforhodamine B assay; conditions: HCT-15, 48 h; method in brief: as §1
NCI-H460 = experiment: Growth inhibition of human NCI-H460 cells after 48 hrs by sulforhodamine B assay; conditions: NCI-H460, 48 h; method in brief: as §3
[10] = read-out: LC50 (the source's name)

Structure (SMILES): CCc1ccc(C2=NN(c3ccc(S(C)(=O)=O)cc3)C(=O)CC2)cc1
- growth at 10 µM (BT-549): 21.9%
- growth at 10 µM (MCF7): 26%
- growth at 10 µM (PC-3): 56.6%
- growth at 10 µM (RXF 393 [1]): 27.4%
- growth at 10 µM (CAKI-1): 16.6%
- growth at 10 µM (OVCAR-4 [2]): 76.2%
- growth at 10 µM (UACC-257 [3]): 59.1%
- growth at 10 µM (SK-MEL-5 [4]): 10.7%
- growth at 10 µM (Malme-3M): 38.8%
- growth at 10 µM (HCT-116): 15.7%
- growth at 10 µM (NCI-H23): -4.83%
- growth at 10 µM (A549): 35.6%
- growth at 10 µM (K562): 10.4%
- GI50 (MDA-MB-231): 3.46 µM
- LC50 (MDA-MB-231): > 100 µM
- TGI (MDA-MB-231): > 100 µM
- GI50 (TK-10): 8.31 µM
- TGI (TK-10): > 100 µM
- CC50 (TK-10; [10]): > 100 µM
- GI50 (RXF 393 [5]): 2.04 µM
- LC50 (50% lethal concentration) (RXF 393 [5]): > 100 µM
- TGI (RXF 393 [5]): 19.8 µM
- GI50 (ACHN): 8.59 µM
- LC50 (concentration killing 50% of starting cells) (ACHN): > 100 µM
- TGI (ACHN): > 100 µM
- GI50 [6]: 0.4 µM
- LC50 [6]: > 100 µM
- TGI [6]: 3.34 µM
- GI50 (OVCAR-5): 8.51 µM
- TGI (OVCAR-5): > 100 µM
- CC50 (OVCAR-5; [10]): > 100 µM
- GI50 (OVCAR-8): 3.25 µM
- LC50 (OVCAR-8): > 100 µM
- TGI (OVCAR-8): > 100 µM
- GI50 (OVCAR-4 [7]): 0.01 µM
- LC50 (OVCAR-4 [7]): > 100 µM
- TGI (OVCAR-4 [7]): > 100 µM
- GI50 (UACC-257 [8]): 3.3 µM
- LC50 (concentration killing 50% of cells) (UACC-257 [8]): > 100 µM
- TGI (UACC-257 [8]): 61.5 µM
- GI50 (SK-MEL-5 [9]): 1.48 µM
- LC50 (SK-MEL-5 [9]): 35.7 µM
- TGI (SK-MEL-5 [9]): 11.2 µM
- GI50 (SK-MEL-28): 1.84 µM
- TGI (SK-MEL-28): > 100 µM
- CC50 (SK-MEL-28; [10]): > 100 µM
- GI50 (LOX IMVI): 3.5 µM
- TGI (LOX IMVI): > 100 µM
- CC50 (LOX IMVI; [10]): > 100 µM
- GI50 (SNB-75): 1.32 µM
- TGI (SNB-75): > 7.89 µM
- CC50 (SNB-75; [10]): > 100 µM
- GI50 (HT-29): 0.41 µM
- LC50 (50% lethal concentration) (HT-29): > 100 µM
- TGI (HT-29): 12.1 µM
- GI50 (HCT-15): 1.9 µM
- LC50 (HCT-15): > 100 µM
- TGI (HCT-15): > 100 µM
- GI50 (NCI-H460): 0.82 µM
- TGI (NCI-H460): 36.9 µM
- CC50 (NCI-H460; [10]): > 100 µM

From ChEMBL document CHEMBL2417474, “Synthesis, antiproliferative and anti-inflammatory activities of some novel 6-aryl-2-(p-(methanesulfonyl)phenyl)-4,5-dihydropyridazi-3(2H)-ones” (Eur J Med Chem, 2013)
